Measured values gathered from unrelated publications.
Target: cAMP-dependent protein kinase catalytic subunit PRKX (PRKX, Homo sapiens, UniProt P51817)
Sequence (P51817 1-358, as in one of the studies): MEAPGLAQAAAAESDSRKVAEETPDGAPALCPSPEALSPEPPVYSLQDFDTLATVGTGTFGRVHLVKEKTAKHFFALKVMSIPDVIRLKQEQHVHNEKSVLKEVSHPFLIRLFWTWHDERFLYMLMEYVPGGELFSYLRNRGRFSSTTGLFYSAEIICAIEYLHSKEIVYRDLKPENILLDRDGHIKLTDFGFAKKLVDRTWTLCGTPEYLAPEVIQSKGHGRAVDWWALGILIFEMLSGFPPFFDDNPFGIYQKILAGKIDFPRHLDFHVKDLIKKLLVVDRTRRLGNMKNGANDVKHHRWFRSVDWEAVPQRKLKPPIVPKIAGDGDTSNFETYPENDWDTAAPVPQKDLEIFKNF

| SMILES | effect on | technique | tested at | remaining binding [%] |
| --- | --- | --- | --- | --- |
| CCN1CCN(Cc2ccc(C(=O)Nc3ccc(C)c(Oc4ccc5c(c4)CC(=O)N5)c3)cc2C(F)(F)F)CC1 | binding | competition with immobilised ligand | 1 µM | 100 |
| Cc1cnc(Nc2ccc(C(=O)N3CCC(N4CCCC4)CC3)cc2)nc1-c1cc2ccccc2s1 | binding | competition with immobilised ligand | 1 µM | 72 |
| O=C(Nc1cnc(Oc2ccc(F)cc2)nc1)N1CCc2ncccc2[C@@H]1c1ccc(F)cc1 | cell-free assay | competition with immobilised ligand | 1 µM | 93 |
| COc1ccnn2ncc(-c3ccnc(N(C)C)n3)c12 | binding |  | 1 µM | 100 |
| COc1cnc(Nc2cccc(S(N)(=O)=O)c2)nc1N1CCN(c2ccccc2)C(=O)C1 | binding | competition with immobilised ligand | 1 µM | 91 |
| Nc1ncc2c(n1)-c1c([nH]c3ccc(C#CC4CC4)cc13)CCCC2 | binding | competition with immobilised ligand | 1 µM | 79 |
| CCCOc1ccc([C@H]2[C@H](C(=O)O)[C@@H](c3ccc4c(c3)OCO4)CN2CC(=O)Nc2c(CC)cccc2CC)cc1 | cell-free assay | competition with immobilised ligand | 1 µM | 91 |
| O=C(NCCCN1CCOCC1)c1ccc(Nc2nccc(-c3cc4ccccc4s3)n2)cc1 | binding | competition with immobilised ligand | 1 µM | 85 |
| O=C(NCC1CCOCC1)c1n[nH]cc1NC(=O)c1c(F)cccc1F | binding | competition with immobilised ligand | 1 µM | 100 |
| CN(CCCC(F)(F)F)c1nccc(-c2cnn3ncccc23)n1 | binding |  | 1 µM | 100 |
| Cc1c(NC(=O)c2cc(C(N)=O)nc3cc(F)ccc23)c(C(F)(F)F)nn1Cc1ccc(C(C)(C)C)cc1 | cell-free assay | competition with immobilised ligand | 1 µM | 94 |
| C[C@@H]1CCN(c2nccc(-c3cnn4ncccc34)n2)C1 | binding |  | 1 µM | 100 |
| Cn1cc(Cl)c2c(Oc3c(F)cc(Nc4cc(Cl)nc(N)n4)cc3F)ccnc21 | cell-free assay | competition with immobilised ligand | 0.1 µM | 100 |
| CN(C)c1ncc(F)c(-c2cnn3ncccc23)n1 | binding |  | 1 µM | 100 |
| FC(F)(F)Oc1cccc(-c2cnc3ccc(-c4ccncc4)nn23)c1 | cell-free assay | competition with immobilised ligand | 5 µM | 85 |
| COc1cnc(Nc2cccc(S(N)(=O)=O)c2)nc1N1CCN(c2ccccc2)CC1 | binding | competition with immobilised ligand | 1 µM | 100 |
| N[C@@H]1CCN(c2nccc(-c3cnn4ncccc34)n2)C1 | binding |  | 1 µM | 100 |
| Nc1cnc(N2CCc3cc(S(=O)(=O)Nc4c(F)cc(Cl)cc4F)cc(N4CCCC4=O)c32)nc1 | cell-free assay | competition with immobilised ligand | 1 µM | 99 |
| O=C(NCCCN1CCOCC1)c1ccc(Nc2ncc(Cl)c(-c3ccc(Cl)s3)n2)cc1 | binding | competition with immobilised ligand | 1 µM | 100 |
| Cc1cc(C)c(-n2ccn3nc(-c4cccnc4)cc23)cc1NC(=O)c1cc(C#N)cc(S(F)(F)(F)(F)F)c1 | cell-free assay | competition with immobilised ligand | 0.1 µM | 68.5 |
| CN(c1nccc(-c2cnn3ncccc23)n1)C1CC1 | binding |  | 1 µM | 98 |
